Source: PubChem BioAssay
Compounds with a hit are over-represented: about 2% of the library has one in this group of screens.
Granule exo inh – LAMP-1 surface exposure blockers, TALL-104 cells – cell-based, flow cytometry, MLPCN library, primary screen; inhibition, % at 10 µM; actives 0.66% (n = 360,000); AID 651702, 2012; TALL-104 LAMP-1 surface exposure; cells stimulated with thapsigargin and PMA;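 active = inhibition above about 55%, limit read from the data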
VLA-4 inh – inhibition in human VLA-4 binding assay, primary screen, VLA-4 allosteric modulator project, MLPCN library, flow cytometry, VLA-4 expressing cells. inhibition, % (about 7 µM as worked out from the volumes in the protocol). ligand binding flow cytometry. Integrin alpha-4 (Homo sapiens), P13612. actives 0.2% (n = 330,000); in the data active = inhibition above about 50%
ABCB6 inh MLPCN – ABCB6 transporter inhibitors, primary screen, K562-ABCB6 cells, flow cytometry, MLPCN library | fluorescence ratio to DMSO, % at 10 µM | K562-ABCB6 porphyrin accumulation, 1 h; stronger effect = lower value | actives 0.19% (n = 360,000) | ATP-binding cassette sub-family B member 6 (Homo sapiens), Q9NP58;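 active = fluorescence ratio to DMSO below 75%, the collection mean minus 3 SD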;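 also: signal is porphyrin accumulated inside mitochondria; lower ratio means ABCB6 inhibition with less porphyrin fluorescence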
MT1-MMP act inh – blockers of MT1-MMP proenzyme processing, primary screen, HT1080 RFP-PRO-GFP cells, GFP/RFP fluorescence; actives 0.061% (n = 360,000); Matrix metalloproteinase-14 (Homo sapiens), P50281; AID 651647, 2012; GFP/RFP ratio fluorescence, overnight; percent of plate control window, DMSO zero; GFP/RFP ratio change, % at 20 µM;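 active = GFP/RFP ratio change of at least 30% with cell ATP level not reduced by more than half and red fluorescence within 50% of control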
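Compound: 20 µM single dose, 1% DMSO / System: HT1080 RFP-PRO-GFP cells / Controls: DMSO and RFP-L50D-GFP cell wells / Read-out basis: GFP/RFP fluorescence ratio / Schedule: overnight compound exposure at 37 °C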
DAGLB inhibitor – DAGLB lipase inhibitors, primary screen, biochemical, fluorescence, HTS | Diacylglycerol lipase-beta (Homo sapiens), Q8NCG7 | HEK293T DAGLB membrane lysate, EnzChek fluorogenic substrate | inhibition, % at 5.17 µM | actives 0.059% (n = 340,000) | AID 504411, 2011; in the data active = inhibition above about 34%
FGF22 binding – binders of human FGF22 protein, primary screen, FGF22 synaptogenesis inhibitor project, biophysical, thermal shift, single point. Fibroblast growth factor 22 (Homo sapiens), Q9HCT0. recombinant FGF22 thermal shift, SYPRO orange fluorescence; percent of sucrose octasulfate shift, DMSO zero. activity (Tm shift, normalised), % at 9.99 µM. actives 1.5% (n = 340,000). AID 651658, 2012;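 active = mean Tm shift, scaled 0 neutral to 100 positive control, at about 1.3% or above, every replicate too, limit read from the data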
Target sequence (Q9HCT0 whole entry, looked up): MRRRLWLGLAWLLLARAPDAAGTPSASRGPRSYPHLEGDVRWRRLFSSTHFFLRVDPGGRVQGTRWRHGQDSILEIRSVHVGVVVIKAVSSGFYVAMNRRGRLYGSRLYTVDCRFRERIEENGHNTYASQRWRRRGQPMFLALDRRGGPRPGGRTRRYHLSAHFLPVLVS
Granule exo CP1 – inhibitors of lytic granule exocytosis, confirmation, TALL-104 cells, flow cytometry, Cherry Pick01 | shares compounds with Granule exo inh | LAMP-1 externalization; stimulated with PMA plus thapsigargin | inhibition, % at 10 µM | actives 11% (n = 1,500) | AID 651954, 2012; in the data active = inhibition above about 60%
Numbers stand for hits; . = inactive; / = no result given.

SMILES	Granule exo inh	VLA-4 inh	ABCB6 inh MLPCN	MT1-MMP act inh	DAGLB inhibitor	FGF22 binding	Granule exo CP1
COc1ccc(-c2ccc3n(c2=O)C[C@H]2[C@H](CO)[C@@H](C(=O)O)[C@@H]3N2C(=O)c2ccccc2F)cc1	/	/	/	/	/	.	/
Cc1ccc(OCC(=O)N2CCN(C3CCC(c4ccccc4)CC3)CC2)cc1 (stereo not given)	95	.	.	.	.	.	.
O=C(Cc1ccncc1)N1CCCCN2[C@@H](CO)[C@@H](c3ccc(C#CC4(O)CCCC4)cc3)[C@@H]2C1	/	/	/	/	/	.	/
CC(C)CNC(=O)c1c(N)n(Cc2ccc3c(c2)OCO3)c2nc3ccccc3nc12	56	.	.	.	.	/	81
COC(=O)c1ccc(NC(=O)CSc2nc3ccc(N4C(=O)C5C6C=CC(C6)C5C4=O)cc3s2)cc1 (stereo not given)	81	.	.	.	.	.	85
CN1CCC(O)(c2cccs2)C(C(=O)c2cccs2)C1 (stereo not given)	75	.	.	.	.	.	.
COc1ccc(CC(=O)N(CCN(C)C)CC2CCCN(Cc3ccccc3F)C2)cc1 (stereo not given)	63	.	.	.	.	.	.
CCCNC(=O)N1[C@@H]2Cn3c(ccc(-c4ccccc4OC)c3=O)[C@H]1[C@@H](C(=O)OC)[C@@H]2CO	/	/	/	/	/	.	/
CN1CCN(CCC(=O)OC2CC3CCC(C2)N3C)CC1 (stereo not given)	.	.	.	.	.	/	/
C[N+]1(C)C2CCC1CC(OC(=O)c1ccco1)C2 (stereo not given)	.	.	.	.	.	.	/
CCCNC(=O)c1c(N)n(Cc2ccc3c(c2)OCO3)c2nc3ccccc3nc12	.	.	.	.	.	/	/
CCOC(=O)[C@]12Cc3cc(Cl)ccc3[C@H]1N(C1CCCCC1)C(=O)c1cc(OC)ccc12	100	/	.	.	/	.	92
COC(=O)[C@@H]1[C@@H](CO)[C@@H]2Cn3c(ccc(-c4ccc(F)cc4)c3=O)[C@H]1N2C(=O)c1ccccc1F	/	/	/	/	/	.	/
